# Experimental data as given in ChEMBL document CHEMBL4715736, “Identification of anticancer agents based on the thieno[2,3-b]pyridine and 1H-pyrazole molecular scaffolds” (2016).
# Key:
# Format in all cases: functional
# SF-539 = test: Growth inhibition of human SF-539 cells assessed as cell growth at 10 uM incubated for 48 hrs by sulforhodamine B assay relative to control; settings: read-out: Activity
# In short: (§1)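 Run by the NCI Developmental Therapeutics Program as part of its 60-line human tumour panel. Each compound tested at a single 10 µM dose. Growth expressed as % relative to untreated control cells (100%).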
# NCI-H522 = test: Growth inhibition of human NCI-H522 cells assessed as cell growth at 10 uM incubated for 48 hrs by sulforhodamine B assay relative to control; settings: read-out: Activity
# In short: (§2)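 Submitted to the NCI Developmental Therapeutics Program for the NCI60 human tumour cell line panel. First screen at a single 10 µM concentration. Read-out is growth relative to untreated control cells set at 100%.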
# HOP-92 = test: Growth inhibition of human HOP-92 cells assessed as cell growth at 10 uM incubated for 48 hrs by sulforhodamine B assay relative to control; settings: read-out: Activity; in short: as §2
# CAKI-1 = test: Growth inhibition of human CAKI-1 cells assessed as cell growth at 10 uM incubated for 48 hrs by sulforhodamine B assay relative to control; settings: read-out: Activity
# In short: (§3)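 NCI Developmental Therapeutics Program NCI60 panel. Compounds that were active in the 10 µM one-dose screen went on to dose–response testing. Growth at each concentration is expressed relative to untreated control (100%). GI50 (concentration giving 50% of maximal inhibition of proliferation) and TGI (concentration giving total growth inhibition) were derived from the curves.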
# TK-10 = test: Growth inhibition of human TK-10 cells assessed as cell growth at 10 uM incubated for 48 hrs by sulforhodamine B assay relative to control; settings: read-out: Activity; in short: as §1
# HOP-62 = test: Growth inhibition of human HOP-62 cells assessed as cell growth at 10 uM incubated for 48 hrs by sulforhodamine B assay relative to control; settings: read-out: Activity; in short: as §2
# NCI-H460 = test: Growth inhibition of human NCI-H460 cells assessed as cell growth at 10 uM incubated for 48 hrs by sulforhodamine B assay relative to control; settings: read-out: Activity; in short: as §2
# CCRF-CEM = test: Growth inhibition of human CCRF-CEM cells assessed as cell growth at 10 uM incubated for 48 hrs by sulforhodamine B assay relative to control; settings: read-out: Activity; in short: as §3
# Hs-578T = test: Growth inhibition of human Hs-578T cells assessed as cell growth at 10 uM incubated for 48 hrs by sulforhodamine B assay relative to control; settings: read-out: Activity; in short: as §2
# DU-145 = test: Growth inhibition of human DU-145 cells assessed as cell growth at 10 uM incubated for 48 hrs by sulforhodamine B assay relative to control; settings: read-out: Activity; in short: as §3
# NCI/ADR-RES = test: Growth inhibition of human NCI/ADR-RES cells assessed as cell growth at 10 uM incubated for 48 hrs by sulforhodamine B assay relative to control; settings: read-out: Activity; in short: as §2
# UACC-257 = test: Growth inhibition of human UACC-257 cells assessed as cell growth at 10 uM incubated for 48 hrs by sulforhodamine B assay relative to control; settings: read-out: Activity; in short: as §1
# MCF7 = test: Growth inhibition of human MCF7 cells assessed as cell growth at 10 uM incubated for 48 hrs by sulforhodamine B assay relative to control; settings: read-out: Activity; in short: as §2
# 786-0 = test: Growth inhibition of human 786-0 cells assessed as cell growth at 10 uM incubated for 48 hrs by sulforhodamine B assay relative to control; settings: read-out: Activity; in short: as §3
# T47D = test: Growth inhibition of human T47D cells assessed as cell growth at 10 uM incubated for 48 hrs by sulforhodamine B assay relative to control; settings: read-out: Activity; in short: as §1
# HL-60(TB) = test: Growth inhibition of human HL-60(TB) cells assessed as cell growth at 10 uM incubated for 48 hrs by sulforhodamine B assay relative to control; settings: read-out: Activity
# In short: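 Screened by the NCI Developmental Therapeutics Program on its panel of 60 human tumour cell lines. Compounds were first tested at a single 10 µM dose, and compounds active there went to dose-response curves. Growth is expressed relative to untreated control (100%). GI50 (50% of maximal proliferation inhibition) and TGI (total growth inhibition) were derived from the dose-response data.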
# MDA-MB-231 = test: Growth inhibition of human MDA-MB-231 cells assessed as cell growth at 10 uM incubated for 48 hrs by sulforhodamine B assay relative to control; settings: read-out: Activity; in short: as §2
# SK-MEL-2 = test: Growth inhibition of human SK-MEL-2 cells assessed as cell growth at 10 uM incubated for 48 hrs by sulforhodamine B assay relative to control; settings: read-out: Activity; in short: as §1
# HCT-15 = test: Growth inhibition of human HCT-15 cells assessed as cell growth at 10 uM incubated for 48 hrs by sulforhodamine B assay relative to control; settings: read-out: Activity; in short: as §2
# SNB-75 = test: Growth inhibition of human SNB-75 cells assessed as cell growth at 10 uM incubated for 48 hrs by sulforhodamine B assay relative to control; settings: read-out: Activity; in short: as §1
# MOLT-4 = test: Growth inhibition of human MOLT-4 cells assessed as cell growth at 10 uM incubated for 48 hrs by sulforhodamine B assay relative to control; settings: read-out: Activity; in short: as §2
# SW-620 = test: Growth inhibition of human SW-620 cells incubated for 48 hrs by sulforhodamine B assay
# In short: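 NCI DTP 60-line human tumour panel. Dose-response curves were run only for ligands active in the initial 10 µM screen. GI50 (concentration giving 50% of maximal inhibition of proliferation) and TGI (concentration giving total growth inhibition) were derived from these curves.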
# IGROV-1 = test: Growth inhibition of human IGROV-1 cells incubated for 48 hrs by sulforhodamine B assay
# In short: (§4)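 NCI60 panel at the NCI Developmental Therapeutics Program. Only compounds active in the 10 µM screen went to dose-response testing. GI50, the concentration giving 50% of maximal inhibition of proliferation, and TGI, the concentration giving total growth inhibition, were derived from the dose-response curves.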
# MDA-MB-468 = test: Growth inhibition of human MDA-MB-468 cells incubated for 48 hrs by sulforhodamine B assay; in short: as §4
Compound,growth at 10 µM (SF-539) [%],growth at 10 µM (HOP-92) [%],growth at 10 µM (CAKI-1) [%],growth at 10 µM (HOP-62) [%],growth at 10 µM (NCI-H460) [%],growth at 10 µM (CCRF-CEM) [%],growth at 10 µM (Hs-578T) [%],growth at 10 µM (DU-145) [%],growth at 10 µM (NCI/ADR-RES) [%],growth at 10 µM (UACC-257) [%],growth at 10 µM (MCF7) [%],growth at 10 µM (786-0) [%],growth at 10 µM (T47D) [%],growth at 10 µM (HL-60(TB)) [%],growth at 10 µM (MDA-MB-231) [%],growth at 10 µM (HCT-15) [%],growth at 10 µM (SNB-75) [%],growth at 10 µM (MOLT-4) [%],other results
CC(=O)Nc1ccc(S(=O)(=O)n2ccc(-c3ccc4c(c3)CCC(C)(C)O4)n2)cc1,73.8,69.8,48.8,94.4,41.4,55.4,102,83.5,56.9,46,66.2,79.8,31.1,91.9,88.6,59.3,81.5,50.7,growth at 10 µM (NCI-H522): 54%; growth at 10 µM (TK-10): 55.1%; growth at 10 µM (SK-MEL-2): 53.5%
COc1ccc(-c2ccn(S(=O)(=O)c3ccc(C)cc3)n2)cc1,97,79.9,69.5,108,81,85.7,96,93.7,78.7,79.9,88.3,83,48,114,89.2,84.2,92.5,95.2,–
Cc1cc(C)cc(S(=O)(=O)n2ccc(-c3ccc4c(c3)CCC(C)(C)O4)n2)c1,99.8,78.1,72.5,116,84.4,96.3,92.7,89.8,79,89.6,81.5,82.8,58.2,99.8,93.5,82.3,87.2,91.4,–
CCc1cccc(C)c1NC(=O)c1sc2nc3c(cc2c1N)C(=O)CCC3,-27,30,38,23.3,4,1,24.8,14.2,-3,49,13,28,24.4,-30,14,16,-2.83,17.9,GI50 (SW-620): 0.359 µM; LC50 (concentration killing 50% of cells) (SW-620): > 100 µM; TGI (SW-620): > 100 µM; GI50 (IGROV-1): 0.111 µM; LC50 (IGROV-1): > 100 µM; TGI (IGROV-1): > 100 µM; GI50 (MDA-MB-468): 0.261 µM; TGI (MDA-MB-468): 60.6 µM; CC50 (MDA-MB-468; read-out: LC50 (the source's name)): > 100 µM
COc1ccc(S(=O)(=O)n2ccc(-c3ccc(OC(C)C)cc3)n2)cc1,97,75.7,66,126,84.5,72.6,95.5,94.3,81.3,99.2,93.8,81.1,72.3,90.3,93,87.6,96.9,86.9,–
